UPR XBP1 act: adaptive UPR (XBP1) activation; AID 463104; 0.33% of 330,000 active; CHO-XBP1 luciferase reporter, IRE1-XBP1 UPR activation, luminescence; percent of tunicamycin response, DMSO as zero; activation, % at 20 µM;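 active = versus positive control, 20 µM dose yields 30% or more activation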;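 note: 100% = tunicamycin at 10 µg/mL and 0% = DMSO only wells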
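Material: IRE1-XBP1 luciferase reporter CHO line / Quantity: one thousand reporter cells per well / Buffer or medium: F12 with 10% serum / Compound: 20 µM single concentration, DMSO 1% / Times: 6 h treatment, 37 °C / Detection: Steady-Glo luciferase glow luminescence, 10 min after reagent addition / Benchmarks: tunicamycin high, DMSO low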
Dynein cargo inh: dynein cargo transport inhibition | 3617.4 mouse cells, GR-EGFP nuclear translocation imaging; test concentration mostly 20 µM; stimulated with dexamethasone, 1 µM; hits give low values | z-score, hits read low | 0.47% of 220,000 active | AID 1381;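 active = plate z-score of nuclear minus cytoplasmic receptor signal below a set negative limit, without overly bright fluorescence or cell loss, cut at about -3.5 in these data, passing the limit was not always enough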;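 note: z-score of nuclear minus cytoplasmic ring GR-EGFP intensity difference per well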
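Buffer or medium: tet-free medium with charcoal-stripped serum / Also added: dexamethasone agonist, 1.0 µM final, for 30 min / Timing: induction 48 h, compound 1 h, agonist 30 min / Measured by: high-content fluorescence imaging after fixation / Read-out: nuclear-to-cytoplasmic GR-EGFP distribution per well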
UPR CHOP act: apoptotic UPR (CHOP) activation. CHO-CHOP luciferase reporter, luminescence; percent of tunicamycin response over DMSO baseline. activation, % at 10 µM. 0.34% of 330,000 active;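 active = at 10 µM dose, activation of 40% or more, normalized to positive control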;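 note: 100% = tunicamycin at 10 µg/mL and 0% = DMSO alone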
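System: CHO-CHOP luciferase reporter cell line | Buffer or medium: F12 medium containing 10% fetal bovine serum | Doses: One dose, 10 µM in 0.5% DMSO | Times: 6 h compound exposure at 37 °C after overnight seeding | Signal: Luciferase luminescence | Read-out: % activation vs tunicamycin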
CHOP inh: blocks CHOP induction under ER stress. CHO-K1 CHOP-promoter luciferase, tunicamycin-induced, 15-18 h. inhibition, % at 10 µM. 3.8% of 220,000 active;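 active = compounds that reduced the stress-induced luciferase reporter signal by more than about 70% of percent inhibition, limit read from the data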;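 note: 0% = tunicamycin plus vehicle and 100% = wells without tunicamycin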
T cruzi inh: T. cruzi replication inhibition | inhibition, % (concentration not given with the values) | T. cruzi beta-gal in NIH3T3, luminescence, 90 h | 1.4% of 300,000 active | AID 1885;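 active = mean inhibition across valid replicates above about 55%, limit read from the data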;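 note: signal also drops with host cell toxicity which is not excluded here; 0% = plate median of DMSO wells and 100% = zero luminescence signal; higher percent means less beta-gal luminescence so fewer parasites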
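System – NIH/3T3 host cells with β-galactosidase reporter T. cruzi · Doses – single 50 nL compound addition per well in DMSO · Reagent – 5000 T. cruzi trypomastigotes/well · Medium – Low-serum DMEM with 2% FBS · Timing – ≥90 h infection period, 3 h prior cell attachment · Evaluation – parasite load inhibition, % · Technique – GalScreen luminescence, 60 min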
L major viab: reduces viability of Leishmania major promastigotes; resazurin fluorescence viability; inhibition, % at 10 µM; 9% of 200,000 active; AID 1063; in the data active = inhibition above about 50%;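 note: promastigotes grown with compound for 44 hours at 28 °C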
* hit, by the source's call; . = no result given. The full list was thinned out, with hits kept by preference.

SMILES | UPR XBP1 act | Dynein cargo inh | UPR CHOP act | CHOP inh | T cruzi inh | L major viab
CCC(C)NCCCCOc1ccc(C)cc1[N+](=O)[O-] (configuration not stated) | -1.1 | -0.505 | 2.0 | 28.1 | -7.3 | 88.0*
Cc1ccccc1-n1c(SCC(N)=O)nc2sc(-c3ccccc3)cc2c1=O | 3.2 | 0.102 | -2.0 | 0.6 | 5.4 | 20.8
CCCCOc1ccc(C(=O)CCN2CCCCC2)cc1 | -6.2 | -0.686 | -1.4 | 7.2 | -4.6 | 92.4*
O=C(c1n[nH]c2ccccc12)N1CCN(S(=O)(=O)c2ccc(Cl)cc2)CC1 | -0.7 | . | -0.9 | . | . | .
Cc1cc(CSc2nc(C)cc(=O)[nH]2)c2ncccc2c1 | -2.1 | -0.913 | 1.4 | 86.8* | 8.1 | -6.1
Cc1ccc(S(=O)(=O)c2nc(Nc3ccccc3)sc2Cl)cc1 | . | 0.371 | . | 73.1* | 15.7 | 24.5
Cc1onc(-c2ccccc2Cl)c1C(=O)OCC(=O)N1CCN(c2ccccc2)CC1 | -1.7 | . | 0.5 | . | -3.2 | .
Cc1ccc(C(C)C)c(OCC(=O)Nc2ccccc2N2CCN(C)CC2)c1 | -1.9 | -3.14 | -9.7 | 77.5* | 32.2 | 59.5*
O=C(CCSc1ccc(F)cc1)NNC(=O)c1ccccc1Cl | -1.8 | . | -2.0 | . | . | .
COc1ccc(C(=O)Nc2ccccc2C(=O)NC(Cc2c[nH]c3ccccc23)C(=O)O)cc1 (configuration not stated) | 0.5 | 0.108 | -0.6 | 11.9 | -9.7 | -2.7
CN(CC(=O)Nc1ccc(F)c(Cl)c1)S(=O)(=O)c1ccc2c(c1)n(C)c(=O)c(=O)n2C | -5.6 | . | 2.0 | . | -19.2 | .
CN(C)CCCN1C(=O)c2cccc3c([N+](=O)[O-])ccc(c23)C1=O | . | -0.391 | . | 54.3 | . | 100.4*
CC1CCN(C(=O)c2ccc(S(=O)(=O)Cc3cccc(F)c3)c([N+](=O)[O-])c2)CC1 | -2.0 | -0.282 | 2.5 | 20.6 | -5.2 | -0.7
CC[C@H](C)[C@H](NC(N)=O)C(=O)Nc1ccccc1F | 6.1 | -0.224 | 0.8 | 14.2 | 3.1 | -8.0
COc1cc(CCC(C)=O)ccc1OC(=O)c1c(F)cccc1Cl | 4.3 | 0.899 | 8.2 | 8.2 | 1.9 | .
Cc1nc(C2CCC3C4CCC5=CC(=O)CC[C@]5(C)C4CC[C@]23C)cs1 (some centres not stated) | 4.1 | -1.13 | 7.1 | 75.9* | 6.5 | .
CCOC(=O)N1CCN(CCC(=O)c2ccc(OC)cc2)CC1 | -4.5 | -2.45 | 1.8 | -45.2 | 3.5 | 81.8*
Cc1ccc(C(=O)N/N=C2\SCC(=O)N2c2cc(C)ccc2C)cc1 | 1.0 | 1.44 | -1.8 | 75.3* | -8.7 | -2.6
CCc1ccc2[nH]c(=O)c(C(c3nnnn3CCOC)N3CCN(c4ccc(F)cc4)CC3)cc2c1 (configuration not stated) | -1.4 | -0.109 | -0.3 | 42.2 | 11.4 | 0.9
COc1ccc(/C=C(\C#N)C(=O)OCC(=O)Nc2c(C)cccc2C)cc1 | 0.6 | 0.476 | 1.3 | 75.4* | -3.9 | -4.6
COc1cccc(CN2CCN(Cc3ccc(O)cc3)CC2CCO)c1 (configuration not stated) | -1.9 | 1.62 | -1.3 | -19.9 | -12.7 | 69.3*
CO/N=C(/CN1CCCCC1)c1ccc(Cl)cc1 | 0.1 | . | 0.6 | . | -9.7 | .
COc1cccc(N/C=C/C(=O)c2ccc(C)cc2)c1 | -7.7 | . | 2.0 | . | -3.5 | .
c1ccc(-c2csc3ncnc(N4CCOCC4)c23)cc1 | -3.5 | -1.04 | -1.4 | 35.4 | 2.7 | 14.8
CCOc1ccc(/C=C/C(=O)c2cc(Br)ccc(=O)c2O)cc1 | . | -1.15 | . | 90.7* | . | 8.4
SMILES | UPR XBP1 act | Dynein cargo inh | UPR CHOP act | CHOP inh | T cruzi inh | L major viab
CC(C)COc1ccc(C(=O)CCN2CCCCC2)cc1 | 0.1 | -1.83 | 1.7 | -15.9 | -5.8 | 96.4*
O=C(NC(Nc1nc2ccc([N+](=O)[O-])cc2s1)(C(F)(F)F)C(F)(F)F)c1cccnc1 | 0.3 | 0.0178 | 1.0 | 90.3* | 56.4* | 20.9
CC(C)=C1C2CCC1C1C(=O)N(NC(=O)COc3ccc(C(C)(C)C)cc3)C(=O)C21 (configuration not stated) | 0.0 | -1.63 | 1.9 | 92.0* | -8.2 | 5.9
Cc1ccc(C(=O)Nc2ccc(F)cc2)o1 | 1.0 | -0.245 | 1.3 | 16.8 | -10.2 | 50.7*
CN(C)c1nc(N)nc(CSc2nc3c(c(=O)n(C)c(=O)n3C)n2Cc2ccccc2F)n1 | -1.5 | 0.931 | -0.8 | 71.5* | 5.4 | 4.0
CCCCN1C(=O)C(=Nc2cccc3cnccc23)c2ccccc21 | 0.7 | -0.568 | -0.5 | 23.3 | 14.6 | 77.1*
Cc1c(NC(=O)[C@@H](NC(=O)c2ccc(Cl)c([N+](=O)[O-])c2)C(C)C)c(=O)n(-c2ccccc2)n1C | -3.6 | . | 2.1 | . | . | .
CN1C(C(=O)NCc2cccc(C(F)(F)F)c2)CC2Cn3c(nc4cc(Cl)c(Cl)cc43)C21 (configuration not stated) | -2.5 | 0.7 | 0.7 | -0.1 | 33.5 | .
CC1CCC(C(C)C)C(OC(=O)CSc2nnc(N)s2)C1 (configuration not stated) | -3.4 | -0.294 | 0.4 | 15.1 | -0.9 | 63.7*
CC(C)CNC(=S)NC1CC2CCC(C1)N2Cc1ccccc1 (configuration not stated) | -3.2 | 0.446 | 2.5 | -17.5 | -1.7 | 87.6*
Cc1ccc(S(=O)(=O)N(C)C)cc1NS(=O)(=O)c1ccc(Cl)s1 | 2.6 | 1.38 | 0.0 | 23.5 | -9.1 | 68.7*
CCOc1ccc(/C=N/NC(=O)c2nnn(-c3nonc3N)c2CN2CCC(C)CC2)cc1 | -6.8 | . | 4.5 | . | -2.6 | .
CC(=O)c1cccc(CN2CCC(CO)(CCCc3ccccc3)CC2)c1 | 1.3 | -0.55 | 0.0 | -8.9 | 19.4 | 78.8*
Cc1ccc(S(=O)(=O)/C(C#N)=C/c2c(N3CCN(Cc4ccccc4)CC3)nc3ccccn3c2=O)cc1 | -3.9 | . | 1.6 | . | -28.6 | .
COc1nc(Nc2ccc(OC)c(Cl)c2)nc(OC)n1 | 6.6 | 0.0782 | 0.8 | 4.9 | -9.1 | 7.6
CCCCN1C(=O)c2ccc(C(=O)Nc3cccc(C)c3C)cc2C1=O | 0.7 | -1.33 | 2.1 | 76.4* | -5.7 | 0.8
O=C(Nc1cc(-c2ccccc2)nn1C1CCCCC1)c1ccc(Cl)cc1 | 1.7 | . | -0.9 | . | . | .
CCOC(=O)CNC(=S)N(CCCN1CCN(C)CC1)Cc1cccs1 | 0.1 | . | 0.5 | . | 0.3 | .
O=C1c2ccccc2NC(c2ccc(O)c(O)c2)N1c1ccccc1Cl (configuration not stated) | -2.3 | . | 2.2 | . | -18.8 | .
COc1ccccc1OCCNC(=O)CCC(=O)N1CCOCC1 | 0.2 | . | -0.5 | . | . | .
O=C(/C(C=Nc1ccc(F)cc1)=C(/O)c1ccco1)C(F)(F)F | -0.4 | 1.6 | 4.4 | 1.9 | 14.5 | 2.3
CCN1CCN(Cc2ccc(NC(=O)c3ccc(C)c(NC(=O)C(=O)c4c[nH]c5ccccc45)c3)cc2C(F)(F)F)CC1 | 17.5 | -0.182 | 25.4 | 92.5* | 47.7 | .

Screening results: PubChem BioAssay, several laboratories
